High-throughput results (PubChem BioAssay)
A selection: hits, their analogues and other compounds. The true share with any hit is near 2.6%.
SENP1 FRET inh = inhibitors of human SENP1 SUMO protease catalytic domain; 0.21% of 360,000 active; Q9P0U3; recombinant SENP1 catalytic domain, CyPet-SUMO1-YPet FRET cleavage; AID 624204; inhibition, % at 10 µM;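 active means inhibition at least 30% at 10 µM, raw YFP signal under a set limit, fluorescence ratio 0.5 to 1.5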;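 further: 0% = enzyme with DMSO and 100% = no enzyme wells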
Target sequence (Q9P0U3 419-644 limits assumed): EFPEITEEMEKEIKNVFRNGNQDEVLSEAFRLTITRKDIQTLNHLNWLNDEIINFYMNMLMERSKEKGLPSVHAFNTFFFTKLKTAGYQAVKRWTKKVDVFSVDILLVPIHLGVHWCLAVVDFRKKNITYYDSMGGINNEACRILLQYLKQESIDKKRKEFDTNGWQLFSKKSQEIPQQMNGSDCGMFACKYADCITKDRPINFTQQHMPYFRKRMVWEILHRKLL
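Test system: recombinant human SENP1 catalytic domain, His6-tagged / Medium: pH 8 Tris buffer with EDTA, NaCl, BME, BSA, NP40, catalase / Also added: SUMO1 FRET substrate flanked by Cypet and Ypet, 25 nM / Times: 50 min reaction at room temperature / Signal: FRET, CFP and YFP emission / Control set: no-enzyme low control and enzyme-plus-DMSO high control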
Platelet DG rel = modulates dense granule release in human platelets. inhibition, %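 (compounds screened at 7.5 µM in platelet-rich plasma)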. human platelet-rich plasma, SFLLRN dense granule ATP release, luminescence. AID 1663. 0.22% of 300,000 active;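 active means mean replicate score, as percent of positive control, at or above 50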
SENP7 block = inhibitors of human SENP7 protease; Q9BQF6; recombinant SENP7, Z-RLRGG-aminoluciferin luminescence, 40 min; inhibition, % at 5 µM; 1.5% of 330,000 active;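 active means inhibition above about 50% at the single test dose, limit read from the data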;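 further: plate controls were DMSO with enzyme for no effect and no enzyme buffer wells for full effect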
SENP8 block-1 = SENP8 (human) protease inhibition; Q96LD8; recombinant SENP8, Nedd8 substrate fluorescence; inhibition, % at 20 µM; 0.64% of 360,000 active; in the data active means inhibition mostly above about 40%, no sharp cut-off; inactive means mostly below about 27%
Target sequence (Q96LD8 whole entry, looked up): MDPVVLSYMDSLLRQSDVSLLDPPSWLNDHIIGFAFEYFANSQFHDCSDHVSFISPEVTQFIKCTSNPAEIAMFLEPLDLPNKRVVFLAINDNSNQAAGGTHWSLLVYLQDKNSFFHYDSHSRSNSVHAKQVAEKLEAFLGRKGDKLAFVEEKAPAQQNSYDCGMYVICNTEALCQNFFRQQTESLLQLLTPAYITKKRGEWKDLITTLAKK
SENP8 block-2 = inhibitors of human SENP8 protease | purified SENP8, Z-RLRGG-aminoluciferin cleavage, luminescence | 1.2% of 330,000 active | Q96LD8 | inhibition, % at 10 µM; in the data active means inhibition above about 50%
SENP6 block = blocks the human protease SENP6; Q9GZR1; Recombinant SENP6 catalytic domain, aminoluciferin luminescence; inhibition, % at 10 µM; 1.8% of 330,000 active; AID 2599;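 active means inhibition above about 50% at the single tested dose, limit read from the data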;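 further: plate controls were DMSO wells with enzyme for no effect and DMSO wells lacking enzyme for full effect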
SENP8 inh conf = SENP8 (human) inhibition, single concentration confirmation; shares compounds with SENP8 block-1; purified SENP8, Nedd8-AMC/pro-Nedd8 cleavage fluorescence, 30 min; inhibition, % at 25 µM; 15% of 1,400 active; AID 624319; in the data active means inhibition mostly above about 39%, no sharp cut-off; inactive means mostly below about 34%
* marks the source's active call; other numbers are inactive results; x = not tested or not shown.

SMILES | SENP1 FRET inh | Platelet DG rel | SENP7 block | SENP8 block-1 | SENP8 block-2 | SENP6 block | SENP8 inh conf
Nc1ccc(O)c(-c2nc3ccccc3s2)c1 | -26 | 10 | 2 | -34 | 5 | 18 | x
CC(C)(C)NC(=O)COC(=O)c1c2c(nc3ccccc13)CCC2 | 3 | -1 | 8 | -38 | 2 | -6 | x
CCCCOc1ccc(/C=N/NC(=S)Nc2cccc(C)c2C)cc1 | -1 | 0 | 12 | 40* | 1 | 3 | 5
Cc1ccc(OCC(=O)NCCN2CCOCC2)cc1C | 2 | 3 | 6 | 43* | 8 | 3 | 8
O=C(NNc1ccccc1)Nc1cc(Cl)ccc1Cl | 4 | x | x | 48* | x | x | 10
O=C(CCC1CCCC1)N1CCN(C(=O)c2cccnc2)CC1 | 2 | 6 | -5 | 41* | -12 | -4 | 10
Cc1cc(C)n(C(CC(=O)N2CCc3ccccc3C2)C(=O)O)n1 (stereo not given) | -5 | 0 | 2 | 44* | 0 | -9 | 10
CC1CCC2C(=O)N(c3ccc(NC4CCN(Cc5ccccc5)CC4)c([N+](=O)[O-])c3)C(=O)C2C1 (stereo not given) | 1 | 0 | -7 | 47* | -12 | 21 | 15
Cc1ccc(S(=O)(=O)Nc2ccc(SC(F)F)cc2)c(C)c1 | 3 | 15 | -11 | 16 | -7 | -7 | x
Nc1ccccc1O | 17 | x | 9 | 58* | 4 | 13 | 13
Cc1cc(=O)n(-c2ccc(O)cc2)[nH]1 | 1 | 0 | 6 | 79* | -7 | -7 | 38*
O=C(O)/C=C/c1ccc2ccccc2n1 | 1 | -3 | -1 | 12 | -4 | -10 | x
CC(C)[C@@H](C(=O)NCC1CCCO1)N1C(=O)N2CCc3c([nH]c4ccccc34)[C@@]2(C)C1=O (stereo not given in full) | -4 | 15 | -20 | 51* | -10 | -8 | 13
Cc1ccc(C(=O)N/N=C/c2ccc([N+](=O)[O-])s2)cc1 | -4 | 20 | 12 | 44* | 7 | 6 | 24
COc1ccc(Cl)cc1NC(=O)Nc1ccccc1C(N)=O | 1 | 5 | 3 | -61 | -6 | -8 | x
COc1ccc(OCc2nnc(SCC(=O)N3CCCCC3)o2)cc1 | 0 | 3 | 5 | 15 | 0 | -14 | x
CCN(CC)S(=O)(=O)c1ccc(/C=C/C(=O)Nc2ccc(N3CCOCC3)cc2)cc1 | 5 | 2 | -2 | 42* | -8 | -4 | 23
CC(=O)N(\C=C/C=C/C=C1\Sc2ccccc2C1=O)c1ccccc1 | 16 | 3 | 12 | -16 | 1 | 21 | x
CCC(NC(=S)NCc1ccccc1)C(=O)O (stereo not given) | 2 | 11 | 0 | 48* | -1 | 1 | 35
CCOC(=O)N1CCC(N2CC34C=CC(O3)C(C(=O)Nc3ccc(C(C)C)cc3)C4C2=O)CC1 (stereo not given) | 1 | x | -6 | 7 | 0 | 1 | x
CC(C)=CCOc1ccc2c(C)c(CC(=O)N3C[C@H]4C[C@@H](C3)c3cccc(=O)n3C4)c(=O)oc2c1C | -107 | -6 | -5 | -195 | -7 | 3 | x
N#CCc1ccc(NC(=O)c2ccc(CN3CCc4ccccc4C3)cc2)cc1 | 1 | 3 | 4 | 59* | 4 | 13 | 12
O=C(N/N=C\c1ccc([N+](=O)[O-])o1)c1cncc(Br)c1 | 1 | 2 | 4 | 66* | 14 | 11 | 24
COc1ccc(Br)cc1C1CC(=O)N2CN(Cc3ccccc3)CSC2=C1C#N (stereo not given) | -9 | 2 | 19 | 68* | 31 | 16 | 1
CC1Cc2ccccc2N1C(=O)COC(=O)c1ccc([N+](=O)[O-])o1 (stereo not given) | -1 | x | 18 | 42* | 4 | 26 | 80*
NS(=O)(=O)c1cccc(NC(=O)c2cccc(S(=O)(=O)N3CCCCCC3)c2)c1 | -2 | x | 5 | 9 | 12 | -1 | x
